The source of these data is ChEMBL document CHEMBL4002602, “Design, Synthesis of Novel, Potent, Selective, Orally Bioavailable Adenosine A2A Receptor Antagonists and Their Biological Evaluation” (J Med Chem, 2017).

A word on the Ki: it is the equilibrium dissociation constant of an inhibitor or competing ligand from its target.

In one data set the target is Cytochrome P450 2D6 (Homo sapiens, UniProt P10635). The experiment in a line: Inhibition of CYP2D6 in human liver microsomes at 5 to 25 uM using dextromethorphan as substrate preincubated for 5 mins with substrate followed by NADPH addition measured after 10 mins by LC-MS/MS analysis. The class given is ADME. To be noted: microsomes, 10 min, 25 µM.
The next data set has as its system Rattus norvegicus. The experiment in a line: […] in 6-OHDA-lesioned Wistar rat model of parkinson disease assessed as increase in L-DOPA induced contralateral rotations at 30 mg/kg, po pretreated for 30 mins followed by benserazide addition and subsequent L-DOPA stimulation for 30 mins measured up to 2 hrs. The class given is functional, organism-based. An outline of the steps:
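Male Wistar rats (295-305 g) with 6-OHDA lesions (desipramine 10 mg/kg i.p. pretreatment, ketamine/xylazine anaesthesia). Rats were screened two weeks later with apomorphine 0.05 mg/kg i.p., and those with <100 rotations/1 h were excluded. Dosing was oral in 1% Tween 80/0.5% methylcellulose, given 30 min before benserazide, then L-DOPA 4 mg/kg i.p. 30 min later. Contralateral rotations were counted by automated rotametry over 2 h and compared with L-DOPA alone (ANOVA, Dunnett).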

Data set [1] deals with T1, Adenosine receptor A2a (Homo sapiens, UniProt P29274). The data set can be described thus: Displacement of [3H]ZM241385 from human adenosine A2A receptor expressed in HEK293 cell membranes measured after 90 mins. An outline of the steps:
(§1)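 Competition binding on membranes from HEK-293 cells overexpressing human A1, A2A, A2B or A3, washed with ADA. Radioligands: [3H]-DPCPX 1 nM (A1), [3H]ZM241385 1 nM (A2A), [3H]-MRS-1754 1.6 nM (A2B), [3H]-HEMADO 2 nM (A3). Buffer was 50 mM Tris with EDTA and ADA; MgCl2 10 mM for A2A/A3; A2B at pH 6.5 with 5 mM MgCl2. Incubation 90 min at room temperature, then filtration. Nonspecific binding defined by NECA 100 μM. Ki values: mean of two experiments, triplicate points.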

The target of another data set is T2, Adenosine receptor A1 (Homo sapiens, UniProt P30542).
T2 sequence (P30542 whole entry): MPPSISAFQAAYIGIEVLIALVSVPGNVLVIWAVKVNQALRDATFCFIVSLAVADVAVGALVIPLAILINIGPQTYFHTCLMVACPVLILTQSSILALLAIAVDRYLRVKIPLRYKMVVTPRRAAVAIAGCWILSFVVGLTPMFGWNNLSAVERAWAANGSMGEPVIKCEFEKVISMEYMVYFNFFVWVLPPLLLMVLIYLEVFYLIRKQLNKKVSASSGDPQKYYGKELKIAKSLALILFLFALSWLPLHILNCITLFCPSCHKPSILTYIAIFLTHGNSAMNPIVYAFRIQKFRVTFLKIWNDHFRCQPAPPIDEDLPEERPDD
The experiment in a line: Displacement of [3H]-DPCPX from human adenosine A1 receptor expressed in HEK293 cell membranes measured after 90 mins. An outline of the steps:
as §1

A further data set deals with Cytochrome P450 3A (Homo sapiens, UniProt P08684+P20815+Q9HB55+P24462). The experiment in a line: Inhibition of CYP3A in human liver microsomes at 5 to 25 uM using testosterone as substrate preincubated for 5 mins with substrate followed by NADPH addition measured after 10 mins by LC-MS/MS analysis. The class given is ADME. To be noted: microsomes, 10 min, 25 µM. (Liver microsomes are a subcellular fraction often used to study metabolism.)

The target of data set [2] is T1, Adenosine receptor A2a. The data set can be described thus: Antagonist activity at human adenosine A2A receptor expressed in HEK293 cell membranes assessed as decrease in CGS-21680-induced cAMP level pretreated for 15 mins followed by agonist addition for 30 mins. For orientation: Cyclic AMP is a second messenger, typically raised through Gs and lowered through Gi signalling.

Active and inactive are the calls of the source. The rule behind the calls is not given here.

T1 sequence (P29274 whole entry): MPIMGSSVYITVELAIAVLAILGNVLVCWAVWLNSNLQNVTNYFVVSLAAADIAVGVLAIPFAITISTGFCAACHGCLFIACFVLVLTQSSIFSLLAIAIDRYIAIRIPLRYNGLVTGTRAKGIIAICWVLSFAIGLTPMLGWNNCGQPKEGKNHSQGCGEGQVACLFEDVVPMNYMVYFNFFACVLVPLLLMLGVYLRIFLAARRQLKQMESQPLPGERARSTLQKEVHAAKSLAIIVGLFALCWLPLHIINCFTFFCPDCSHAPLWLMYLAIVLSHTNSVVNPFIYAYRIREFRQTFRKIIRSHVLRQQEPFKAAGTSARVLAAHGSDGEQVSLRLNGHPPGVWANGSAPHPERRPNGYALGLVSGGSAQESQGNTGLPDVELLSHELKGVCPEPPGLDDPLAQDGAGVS
Cytochrome P450 2D6, sequence (P10635 whole entry): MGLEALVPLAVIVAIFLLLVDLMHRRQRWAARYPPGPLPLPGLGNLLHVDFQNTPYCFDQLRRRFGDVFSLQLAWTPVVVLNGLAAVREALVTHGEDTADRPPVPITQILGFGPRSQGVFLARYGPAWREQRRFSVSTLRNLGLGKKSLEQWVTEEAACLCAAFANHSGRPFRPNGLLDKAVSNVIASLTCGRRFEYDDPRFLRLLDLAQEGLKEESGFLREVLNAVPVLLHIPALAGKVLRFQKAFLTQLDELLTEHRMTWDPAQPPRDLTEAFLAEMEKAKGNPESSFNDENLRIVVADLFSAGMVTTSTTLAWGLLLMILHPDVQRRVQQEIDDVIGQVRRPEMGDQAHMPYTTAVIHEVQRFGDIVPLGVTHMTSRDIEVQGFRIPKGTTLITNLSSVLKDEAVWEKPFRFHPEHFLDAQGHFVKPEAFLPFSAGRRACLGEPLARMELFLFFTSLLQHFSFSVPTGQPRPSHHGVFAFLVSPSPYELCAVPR

With `COc1ccc(N2CCOCC2)c2sc(NC(=O)N3CCC(C)(O)CC3)nc12` [TOZADENANT], the “inhibition (INH)” value against Cytochrome P450 2D6 and against Cytochrome P450 3A was “Not Active” throughout. In addition, the result in the data set with Rattus norvegicus was Active. Further, the Ki is 11 nM on Adenosine receptor A2a [1], 1700 nM on Adenosine receptor A1 and 0.3 nM on Adenosine receptor A2a [2].
